Test [1] can be described thus: Compound was tested for the concentration of agent which reduces the supernatant protein concentration (tubulin, 1 mg/mL) by 50%; ED50/ED50taxol. The format is functional. The gist of the method: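 Tubulin assembly assay with tubulin at 1 mg/mL, 15 min at 37 °C. Read-out is protein left in the supernatant. ED50 is the agent concentration that lowers supernatant protein by 50%. Value expressed as a ratio to the ED50 of taxol.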

A further test has as its system A549. The experiment in a line: In vitro cytotoxicity against A549 (human lung carcinoma) cell line. It is filed as functional, cell-based. The gist of the method: (§1)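 Inhibition of cell proliferation measured against untreated cells after 72 h incubation at 37 °C. Read-out by MTT colorimetric microtiter assay. IC50 taken as the agent concentration giving 50% inhibition of proliferation.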

A further test relates to P388. As to the kind of experiment: In vitro cytotoxicity against P388 (murine leukemia) cell line. The note with it: Mus musculus. It is filed as functional, cell-based. The gist of the method:
as §1

The subject of the next test is HT-29. As to the kind of experiment: In vitro cytotoxicity against HT-29 (human colon adenocarcinoma) cell line. It is filed as functional, cell-based. The gist of the method:
as §1

The test system of a further test is B16-F10. The experiment in a line: In vitro cytotoxicity against B16F10 (mouse melanoma) cell line. It is filed as functional, cell-based. The gist of the method: as §1

Values after ≈ are worked out from the molar mass of the structure shown.

As a reminder, the IC50 is the concentration needed to halve the response being measured. As for `CC(=O)O[C@@H]1C2=C(C)[C@@H](OC(=O)[C@H](O)[C@@H](NC(=O)OC(C)(C)C)[C@H]3COC(C)(C)O3)C[C@@](O)([C@@H](OC(=O)c3ccccc3)[C@@H]3[C@]4(OC(C)=O)CO[C@@H]4C[C@H](O)[C@@]3(C)[C@H]1O)C2(C)C`, the Ratio in test [1] was determined as 7.91. Also, the IC50 with A549 was greater than 0.1 µg/mL; with P388, greater than 0.1 µg/mL; in the test with HT-29 it was greater than 0.1 µg/mL; with B16-F10 it was 0.086 µg/mL (≈ 0.0982 µM).
As for `CC(=O)O[C@@H]1C2=C(C)[C@@H](OC(=O)[C@H](O)[C@@H](NC(=O)OC(C)(C)C)C(C)O)C[C@@](O)([C@@H](OC(=O)c3ccccc3)[C@@H]3[C@]4(OC(C)=O)CO[C@@H]4C[C@H](O)[C@@]3(C)[C@H]1O)C2(C)C` (single isomer, unassigned) [listing 1 of 2 here], the IC50 in the test on A549, in the test with P388, in the test with HT-29 and in the test on B16-F10 was greater than 0.1 µg/mL throughout.
Regarding `CC(=O)O[C@@H]1C2=C(C)[C@@H](OC(=O)[C@H](O)[C@H](COc3ccccc3)NC(=O)c3ccccc3)C[C@@](O)([C@@H](OC(=O)c3ccccc3)[C@@H]3[C@]4(OC(C)=O)CO[C@@H]4C[C@H](O)[C@@]3(C)[C@H]1O)C2(C)C`, the Ratio in test [1] was 5.81. Moreover, the IC50 is 0.092 µg/mL (≈ 0.104 µM) with A549, greater than 0.1 µg/mL in the test on P388, 0.039 µg/mL (≈ 0.044 µM) with HT-29 and 0.084 µg/mL (≈ 0.0948 µM) in the test with B16-F10.
With `CC(=O)O[C@@H]1C2=C(C)[C@@H](OC(=O)[C@H](O)[C@H](CC(C)C)NC(=O)OC(C)(C)C)C[C@@](O)([C@@H](OC(=O)c3ccccc3)[C@@H]3[C@]4(OC(C)=O)CO[C@@H]4C[C@H](O)[C@@]3(C)[C@H]1O)C2(C)C`, the Ratio in test [1] was found to be 0.95. Further, the IC50 was determined as 0.00012 µg/mL (≈ 0.000144 µM) in the test with A549, 0.00036 µg/mL (≈ 0.000433 µM) with P388, 0.00038 µg/mL (≈ 0.000457 µM) with HT-29 and 0.0009 µg/mL (≈ 0.00108 µM) with B16-F10.
In the same order, the values of `CC(=O)O[C@@H]1C2=C(C)[C@@H](OC(=O)[C@H](O)[C@@H](NC(=O)OC(C)(C)C)c3cscn3)C[C@@](O)([C@@H](OC(=O)c3ccccc3)[C@@H]3[C@]4(OC(C)=O)CO[C@@H]4C[C@H](O)[C@@]3(C)[C@H]1O)C2(C)C` are 1.36, 0.0063 µg/mL (≈ 0.00733 µM), 0.0014 µg/mL (≈ 0.00163 µM), 0.00092 µg/mL (≈ 0.00107 µM) and 0.0003 µg/mL (≈ 0.000349 µM).
Take `COC[C@H](NC(=O)c1ccccc1)[C@@H](O)C(=O)O[C@H]1C[C@@]2(O)[C@@H](OC(=O)c3ccccc3)[C@@H]3[C@]4(OC(C)=O)CO[C@@H]4C[C@H](O)[C@@]3(C)[C@@H](O)[C@H](OC(C)=O)C(=C1C)C2(C)C`: the Ratio in test [1] is 3.14. Moreover, the IC50 is greater than 0.1 µg/mL with A549, greater than 0.1 µg/mL in the test with P388, 0.079 µg/mL (≈ 0.0959 µM) with HT-29 and greater than 0.1 µg/mL in the test with B16-F10.
Take `CC(=O)O[C@@H]1C2=C(C)[C@@H](OC(=O)[C@H](O)[C@@H](NC(=O)OC(C)(C)C)C(C)O)C[C@@](O)([C@@H](OC(=O)c3ccccc3)[C@@H]3[C@]4(OC(C)=O)CO[C@@H]4C[C@H](O)[C@@]3(C)[C@H]1O)C2(C)C` (single isomer, unassigned) [listing 2 of 2 here]: the Ratio in test [1] was determined as 0.8.
For `CC(=O)O[C@@H]1C2=C(C)[C@@H](OC(=O)[C@H](O)[C@@H](NC(=O)OC(C)(C)C)[C@H](O)CO)C[C@@](O)([C@@H](OC(=O)c3ccccc3)[C@@H]3[C@]4(OC(C)=O)CO[C@@H]4C[C@H](O)[C@@]3(C)[C@H]1O)C2(C)C`, the Ratio in test [1] stood at 2.71. Also, the IC50 in the test with A549, in the test with P388, in the test on HT-29 and with B16-F10 was greater than 0.1 µg/mL each time.
On to `CC(=O)O[C@@H]1C2=C(C)[C@@H](OC(=O)[C@H](O)[C@H](C)NC(=O)OC(C)(C)C)C[C@@](O)([C@@H](OC(=O)c3ccccc3)[C@@H]3[C@]4(OC(C)=O)CO[C@@H]4C[C@H](O)[C@@]3(C)[C@H]1O)C2(C)C`, for which the Ratio in test [1] is 1.08. In addition, the IC50 was found to be 0.015 µg/mL (≈ 0.019 µM) with A549, 0.043 µg/mL (≈ 0.0544 µM) with P388, 0.0083 µg/mL (≈ 0.0105 µM) in the test on HT-29 and 0.019 µg/mL (≈ 0.0241 µM) in the test with B16-F10.
In the same order, the values of `CCCC[C@@H](NC(=O)OC(C)(C)C)[C@@H](O)C(=O)O[C@H]1C[C@@]2(O)[C@@H](OC(=O)c3ccccc3)[C@@H]3[C@]4(OC(C)=O)CO[C@@H]4C[C@H](O)[C@@]3(C)[C@@H](O)[C@H](OC(C)=O)C(=C1C)C2(C)C` are 9.74, greater than 0.1 µg/mL, greater than 0.1 µg/mL, 0.067 µg/mL (≈ 0.0805 µM) and greater than 0.1 µg/mL.
As for `CC(=O)O[C@@H]1C2=C(C)[C@@H](OC(=O)[C@H](O)[C@@H](NC(=O)OC(C)(C)C)C(C)O)C[C@@](O)([C@@H](OC(=O)c3ccccc3)[C@@H]3[C@]4(OC(C)=O)CO[C@@H]4C[C@H](O)[C@@]3(C)[C@H]1O)C2(C)C` (mixture of isomers), the Ratio in test [1] stood at 1.2.
Consider `CC(=O)O[C@@H]1C2=C(C)[C@@H](OC(=O)[C@H](O)[C@H](Cc3ccccc3)NC(=O)OC(C)(C)C)C[C@@](O)([C@@H](OC(=O)c3ccccc3)[C@@H]3[C@]4(OC(C)=O)CO[C@@H]4C[C@H](O)[C@@]3(C)[C@H]1O)C2(C)C`, for which, in test [1], the Ratio is greater than 17.1. Moreover, the IC50 in the test with A549, in the test on P388, in the test with HT-29 and with B16-F10 was greater than 0.1 µg/mL throughout.
For `CC[C@H](NC(=O)OC(C)(C)C)[C@@H](O)C(=O)O[C@H]1C[C@@]2(O)[C@@H](OC(=O)c3ccccc3)[C@@H]3[C@]4(OC(C)=O)CO[C@@H]4C[C@H](O)[C@@]3(C)[C@@H](O)[C@H](OC(C)=O)C(=C1C)C2(C)C`, in test [1], the Ratio came out at 0.61. The IC50 in the test with A549 is 0.00083 µg/mL (≈ 0.00103 µM); in the test on P388, 0.011 µg/mL (≈ 0.0137 µM); with HT-29, 0.0014 µg/mL (≈ 0.00174 µM); in the test with B16-F10, 0.0032 µg/mL (≈ 0.00398 µM).
On to `CC(=O)O[C@@H]1C2=C(C)[C@@H](OC(=O)[C@H](O)[C@@H](NC(=O)OC(C)(C)C)C3CCCCC3)C[C@@](O)([C@@H](OC(=O)c3ccccc3)[C@@H]3[C@]4(OC(C)=O)CO[C@@H]4C[C@H](O)[C@@]3(C)[C@H]1O)C2(C)C`, for which, in test [1], the Ratio stood at 0.57. Further, the IC50 with A549 turned out to be 0.0065 µg/mL (≈ 0.00758 µM); in the test on P388 it was 0.014 µg/mL (≈ 0.0163 µM); in the test on HT-29, 0.005 µg/mL (≈ 0.00583 µM); in the test on B16-F10 it was 0.0057 µg/mL (≈ 0.00664 µM).
On the same counts, the results for `CC(=O)O[C@@H]1C2=C(C)[C@@H](OC(=O)[C@H](O)[C@@H](NC(=O)OC(C)(C)C)c3ccccc3)C[C@@](O)([C@@H](OC(=O)c3ccccc3)[C@@H]3[C@]4(OC(C)=O)CO[C@@H]4C[C@H](O)[C@@]3(C)[C@H]1O)C2(C)C` are 0.87, 0.003 µg/mL (≈ 0.00352 µM), 0.0025 µg/mL (≈ 0.00293 µM), 0.00016 µg/mL (≈ 0.000188 µM) and 0.0004 µg/mL (≈ 0.00047 µM).
On the same counts, the results for `CCCC[C@H](NC(=O)OC(C)(C)C)[C@@H](O)C(=O)O[C@H]1C[C@@]2(O)[C@@H](OC(=O)c3ccccc3)[C@@H]3[C@]4(OC(C)=O)CO[C@@H]4C[C@H](O)[C@@]3(C)[C@@H](O)[C@H](OC(C)=O)C(=C1C)C2(C)C` are 2.15, 0.0095 µg/mL (≈ 0.0114 µM), 0.018 µg/mL (≈ 0.0216 µM), 0.0088 µg/mL (≈ 0.0106 µM) and 0.0097 µg/mL (≈ 0.0117 µM).
On the same counts, the results for `CCCCC[C@H](NC(=O)OC(C)(C)C)[C@@H](O)C(=O)O[C@H]1C[C@@]2(O)[C@@H](OC(=O)c3ccccc3)[C@@H]3[C@]4(OC(C)=O)CO[C@@H]4C[C@H](O)[C@@]3(C)[C@@H](O)[C@H](OC(C)=O)C(=C1C)C2(C)C` are 2, 0.012 µg/mL (≈ 0.0142 µM), 0.016 µg/mL (≈ 0.0189 µM), 0.016 µg/mL (≈ 0.0189 µM) and 0.014 µg/mL (≈ 0.0165 µM).
On to `CC(=O)O[C@@H]1C2=C(C)[C@@H](OC(=O)[C@H](O)[C@@H](NC(=O)c3ccccc3)c3ccccc3)C[C@@](O)([C@@H](OC(=O)c3ccccc3)[C@@H]3[C@]4(OC(C)=O)CO[C@@H]4C[C@H](O)[C@@]3(C)[C@H]1O)C2(C)C`, for which the Ratio in test [1] is 0.86. The IC50 in the test on A549 turned out to be 0.019 µg/mL (≈ 0.0222 µM); in the test with P388, 0.053 µg/mL (≈ 0.0619 µM); in the test on HT-29, 0.08 µg/mL (≈ 0.0935 µM); in the test on B16-F10 it was 0.025 µg/mL (≈ 0.0292 µM).
As for `C=C[C@H](NC(=O)OC(C)(C)C)[C@@H](O)C(=O)O[C@H]1C[C@@]2(O)[C@@H](OC(=O)c3ccccc3)[C@@H]3[C@]4(OC(C)=O)CO[C@@H]4C[C@H](O)[C@@]3(C)[C@@H](O)[C@H](OC(C)=O)C(=C1C)C2(C)C`, the Ratio in test [1] was found to be 0.92. Moreover, the IC50 came out at 0.0011 µg/mL (≈ 0.00137 µM) with A549, 0.016 µg/mL (≈ 0.02 µM) in the test on P388, 0.0018 µg/mL (≈ 0.00224 µM) in the test with HT-29 and 0.0044 µg/mL (≈ 0.00549 µM) in the test with B16-F10.

Source of the values: ChEMBL document CHEMBL1127617, “Synthesis and biological evaluation of C-3'-modified analogs of 9(R)-dihydrotaxol” (J Med Chem, 1994).
